High-throughput results (PubChem BioAssay)
This is a sample that favours compounds with a hit; in the whole collection about 5.5% have one here.
RAM network inh = inhibitors of the yeast RAM network, primary screen, dse1pr::URA3 reporter, 5-FOA selection. S. cerevisiae dse1pr::URA3 reporter, 5-FOA growth OD615, 2 d; analog-sensitive cbk1-as2 kinase mutant strain. inhibition, % at 50 µM. actives 1.8% (n = 190,000). AID 868, 2007;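 active means inhibition above a set limit, 3 SD over mean compound inhibition, cut at about 8.4% in these data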;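 further: 0% = DMSO-only wells with no growth and 100% = 10 µM 1-NA-PP1 full growth; inhibition rescues growth on 5-FOA so higher OD means more RAM inhibition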
Yeast lifespan up = compounds extending yeast replicative lifespan, primary screen, S. cerevisiae, OD615; actives 0.68% (n = 130,000); S. cerevisiae growth with nicotinamide; deaD strain in restrictive glucose medium; inhibition of the nicotinamide effect, % at 10 µM;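 active means inhibition above a set limit, placed 3 SD over the median of all compounds, cut at about 26% in these data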;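 further: 0% = nicotinamide-treated wells and 100% = cells grown without nicotinamide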
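Assay system: DeaD-strain S. cerevisiae. Medium: CSMM-D glucose medium, restrictive. Reagent: nicotinamide, 1.5 mM, co-present with compound. Compound: 10 µM single point, 0.25% DMSO. Schedule: culture preincubation 4 h, compound exposure 48 h, both 30 °C. Detection: absorbance at 615 nm.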
BB579 growth dn = growth inhibitors of yeast BB579 in restrictive medium, primary screen, yeast lifespan-shortening project, S. cerevisiae. inhibition, % at 10 µM. OD615, 48 h. actives 0.51% (n = 140,000). AID 804, 2007;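 active means inhibition above a set limit, 3 SD over the mean compound inhibition, cut at about 44% in these data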
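Assay system – yeast BB579 (DeaD) · Dosing – single compound dose of 10 µM, 0.25% DMSO final · Detection – OD615 turbidity measurement · Buffer or medium – CSMM-D restrictive synthetic medium containing dextrose (glucose) · Benchmarks – positive control amphotericin B 10 µg/mL · Incubation – 48 h exposure, 30 °C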
Cl transport mod = KCC2 cotransporter modulators, thallium flux, primary screen, cell-based, HEK293 KCC2, FluoZin-2 fluorescence, MLSMR; Solute carrier family 12 member 5 (Homo sapiens), Q9H2X9; KCC2 cells, thallium flux FluoZin-2 fluorescence; B-score of Tl+ flux slope (higher = more flux/activation; lower = inhibition) at 10 µM; actives 2.2% (n = 190,000);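 active means thallium flux slope and its plate-corrected score both differing from the plate sample mean at a set confidence after two filtering rounds, in either direction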;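 further: slope of fluorescence scaled to starting intensity during 10 to 20 s after thallium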
Target sequence (Q9H2X9 whole entry, looked up): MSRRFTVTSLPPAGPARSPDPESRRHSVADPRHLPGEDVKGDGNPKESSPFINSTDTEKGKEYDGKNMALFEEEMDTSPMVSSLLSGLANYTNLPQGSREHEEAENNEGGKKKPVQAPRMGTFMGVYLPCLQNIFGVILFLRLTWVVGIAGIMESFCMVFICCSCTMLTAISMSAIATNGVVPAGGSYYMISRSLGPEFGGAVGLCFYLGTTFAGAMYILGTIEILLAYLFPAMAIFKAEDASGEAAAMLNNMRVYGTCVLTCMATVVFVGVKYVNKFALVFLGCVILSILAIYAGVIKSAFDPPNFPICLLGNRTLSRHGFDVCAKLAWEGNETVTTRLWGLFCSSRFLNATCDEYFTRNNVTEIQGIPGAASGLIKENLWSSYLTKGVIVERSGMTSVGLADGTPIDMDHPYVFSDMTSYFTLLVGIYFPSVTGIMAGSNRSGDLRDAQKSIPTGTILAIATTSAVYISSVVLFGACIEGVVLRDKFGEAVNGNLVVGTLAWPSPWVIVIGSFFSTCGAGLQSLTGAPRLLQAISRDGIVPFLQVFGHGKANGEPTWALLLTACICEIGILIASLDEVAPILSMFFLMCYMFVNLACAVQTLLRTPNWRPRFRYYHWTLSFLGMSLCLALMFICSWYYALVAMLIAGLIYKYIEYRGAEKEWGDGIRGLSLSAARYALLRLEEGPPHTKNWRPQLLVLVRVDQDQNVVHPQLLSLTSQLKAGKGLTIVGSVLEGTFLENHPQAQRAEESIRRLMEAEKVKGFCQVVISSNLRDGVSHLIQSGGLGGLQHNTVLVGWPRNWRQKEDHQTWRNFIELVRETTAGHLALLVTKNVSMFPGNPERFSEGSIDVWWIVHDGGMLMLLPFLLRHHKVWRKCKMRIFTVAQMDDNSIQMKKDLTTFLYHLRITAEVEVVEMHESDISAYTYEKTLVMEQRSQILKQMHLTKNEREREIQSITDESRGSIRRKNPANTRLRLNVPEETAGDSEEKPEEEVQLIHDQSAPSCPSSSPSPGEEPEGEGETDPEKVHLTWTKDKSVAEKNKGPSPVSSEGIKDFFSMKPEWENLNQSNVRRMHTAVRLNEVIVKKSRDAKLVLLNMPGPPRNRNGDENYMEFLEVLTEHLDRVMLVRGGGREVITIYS
WT yeast gro inh = growth inhibition of WT strain, primary screen, mitochondrial fusion inhibitor project, WT and mutant strains, chemical genetic. AID 1362, 2008. inhibition, % at 10 µM. mitochondrial fusion phenotypic screen. actives 2.1% (n = 190,000); in the data active means inhibition above about 58%; tested in S. cerevisiae
KCC2 secondary = KCC2 modulators in sodium-free buffer, confirmation, cell-based, HEK293 KCC2, thallium flux, secondary assay | shares compounds with Cl transport mod | FluoZin2 fluorescence; stronger effect = higher value | normalised thallium flux (F/F0 slope) at 10 µM | actives 15% (n = 3,700) | AID 1713, 2009;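 active means thallium flux slope above the same plate's solvent-only control mean plus 3 SD; inconclusive means the two replicate wells disagree; inactive means no significant difference from solvent-only control wells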
KCC2 bumet counter = thallium flux persisting under bumetanide in KCC2 cells, confirmation, counter-screen for KCC2 modulator project, cell-based, HEK293 KCC2, FluoZin2, secondary assay 3. normalized thallium flux at 10 µM. actives 49% (n = 3,700). HEK293-KCC2 + bumetanide/ouabain; stronger effect = higher value. shares compounds with Cl transport mod;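 active means thallium entry rate above the same plate's blocked-transporter control wells by more than 3 SD; inconclusive means the two repeat wells disagree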;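 further: raw slope of fluorescence over initial fluorescence between 10 and 20 s after thallium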
KCC2 secondary2 = KCC2 modulators without ouabain present, confirmation, cell-based, HEK293 KCC2, thallium flux, FluoZin2, secondary assay 2 | normalized thallium flux at 10 µM | shares compounds with Cl transport mod | actives 23% (n = 3,700) | thallium flux FluoZin2 fluorescence; actives lie on both sides; F/F0 rise rate, 10–20 s post-thallium;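 active means thallium flux slope more than 3 SD above or below the plate's solvent-only control mean, mostly below; inconclusive means the two repeat wells disagreed; inactive means no significant shift from solvent-only controls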;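 further: raw slope with 0.1% DMSO as baseline and bumetanide as block control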
HEK293 Tl flux = thallium flux modulation in parental HEK cells, confirmation, counter-screen for KCC2 modulator project, cell-based, counterscreen 1; actives 46% (n = 3,700); AID 1716, 2009; thallium flux rate (normalised fluorescence) at 10 µM; HEK293 parental cells, thallium flux FluoZin2, ouabain; baseline-ratio fluorescence slope, 10–20 s after thallium; shares compounds with Cl transport mod;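 active means thallium flux rate significantly above the same plate's solvent-only control wells, beyond their mean plus 3 SD; inconclusive means the two replicate wells gave conflicting results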
KCC2 ouabain = KCC2 inhibitors and activators, ouabain retest, confirmation, HEK-KCC2 cells. HEK293-KCC2, thallium flux FluoZin2 fluorescence; bidirectional: low = inhibitor, high = activator. raw Tl+ flux slope (below DMSO = inhibition, above = activation) at 10 µM. shares compounds with Cl transport mod. actives 48% (n = 3,700);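 active means thallium flux slope beyond 3 SD from same-plate DMSO control mean in most replicates, usually higher, sometimes lower; inconclusive means repeat tests gave conflicting results; inactive means no significant difference from controls in most replicates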;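 further: slope of initial-normalized fluorescence between seconds 10 and 20 after thallium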
HEK293 Tl flux2 = native HEK Tl+ uptake effects, second counter-screen – HEK cells, counterscreen 2, counter-screen for KCC2 modulator project, confirmation; shares compounds with Cl transport mod; HEK293 parental, thallium flux FluoZin-2 fluorescence slope; thallium flux slope at 10 µM; actives 33% (n = 3,700);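 active means thallium flux slope above the same plate's solvent-control mean plus 3 SD in both duplicate wells; inconclusive means duplicate wells that disagreed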;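 further: run without ouabain in cells lacking the KCC2 cotransporter; slope of fluorescence scaled to its starting value between 10 and 20 s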
* hit, by the source's call.

O=C(Nc1nnc(-c2ccc(Cl)s2)o1)C1CCCCC1 was read as Cl transport mod 5.22*, WT yeast gro inh 17.3, KCC2 secondary 0.0134*, KCC2 bumet counter 0.0275*, KCC2 secondary2 0.0335, HEK293 Tl flux 0.0186*, KCC2 ouabain 0.0319* and HEK293 Tl flux2 0.0121*.
CCOC(=O)N1CCN(C(=S)NC(=O)c2ccc(Br)cc2)CC1 was read as RAM network inh -0.8, Cl transport mod 17.5*, WT yeast gro inh 16.8, KCC2 secondary 0.0229*, KCC2 bumet counter 0.0595*, KCC2 secondary2 0.0347, HEK293 Tl flux inconclusive, KCC2 ouabain 0.0247 and HEK293 Tl flux2 0.0128*.
COC(=O)c1cc(OC)c(OC)cc1NC(=O)c1cc(C)on1 was read as Cl transport mod -0.364.
`O=C(CCn1c(=O)oc2ccccc21)NCCN1CCc2ccccc2C1` gave RAM network inh -0.6, Yeast lifespan up -8.5, BB579 growth dn -63.8, Cl transport mod -0.417 and WT yeast gro inh -5.3.
Screening Fc1cccc(Cl)c1CSc1nnc(CNc2ccccc2)o1 returned RAM network inh 1.1, Cl transport mod -3.5*, WT yeast gro inh 6.6, KCC2 secondary 0.0146, KCC2 bumet counter 0.00295, KCC2 secondary2 0.0265, HEK293 Tl flux 0.00578*, KCC2 ouabain 0.0137* and HEK293 Tl flux2 inconclusive.
Screening O=C(OCC(=O)C12CC3CC(CC(C3)C1)C2)c1cccnc1Cl returned RAM network inh 0.1, Yeast lifespan up 7.1, BB579 growth dn -35.7, Cl transport mod 0.502 and WT yeast gro inh 14.9.
For CC(=O)c1cccc(CN2CCN(CC(C)C)C(CCO)C2)c1 (stereo not drawn) the results were RAM network inh 1.4, Cl transport mod -0.0242 and WT yeast gro inh 4.0.
`COc1cc2c(cc1NC(=O)CN(C)Cc1ccc(OC)c(OC)c1)oc1ccccc12` gave RAM network inh -0.5, Yeast lifespan up -4.9, BB579 growth dn -36.3, Cl transport mod 0.402 and WT yeast gro inh 30.1.
c1ccc(Cc2nn3c(Cn4nnc5ccccc54)nnc3s2)cc1 was read as RAM network inh 2.8, Yeast lifespan up -6.7, BB579 growth dn -39.7, Cl transport mod -1.6 and WT yeast gro inh 2.7.
CCSC(=O)NC1CCCCC1 was read as Cl transport mod 0.82.
`Cc1[nH][nH]c(=O)c1C(c1ccc(-c2ccc(F)cc2)o1)c1c(C)[nH][nH]c1=O` gave RAM network inh -0.9, Cl transport mod -5.17*, WT yeast gro inh 20.7, KCC2 secondary 0.0174, KCC2 bumet counter 0.00462, KCC2 secondary2 0.0251*, HEK293 Tl flux 0.00745, KCC2 ouabain 0.0133 and HEK293 Tl flux2 0.0106.
N#CC1=C(N)N=C(SCc2ccccc2)C(C(N)=O)C12CCCCC2 (stereo not drawn) was read as RAM network inh 0.0, Yeast lifespan up -16.3, BB579 growth dn 7.6, Cl transport mod -5.54*, WT yeast gro inh 0.4, KCC2 secondary 0.00698, KCC2 bumet counter 0.0094*, KCC2 secondary2 inconclusive, HEK293 Tl flux 0.00758, KCC2 ouabain 0.0145* and HEK293 Tl flux2 0.00999.
Screening Cc1cc(C(=O)CN2C(=O)C(=O)N(CC(C)C)C2=O)c(C)n1-c1ccccc1F returned RAM network inh 6.8, Cl transport mod -0.527 and WT yeast gro inh -10.1.
For CCc1ccc(OC(C)c2nnc(SCC(=O)Nc3ncccc3C)n2C)cc1 (stereo not drawn) the results were RAM network inh 2.8, Yeast lifespan up 1.7, BB579 growth dn -16.8, Cl transport mod -1.91 and WT yeast gro inh 2.6.
N#C/C(=C(/O)c1ccc(F)cc1)c1nc2ccccc2s1 was read as RAM network inh 3.1, Cl transport mod -4.83*, WT yeast gro inh 5.8, KCC2 secondary 0.00728, KCC2 bumet counter 0.00576, KCC2 secondary2 0.0318, HEK293 Tl flux 0.00593*, KCC2 ouabain 0.0158* and HEK293 Tl flux2 0.00961.
`Cc1nc2ccc(Cl)cc2nc1C` gave Cl transport mod 0.0336.
`O=C(CCS(=O)(=O)c1ccc(Br)s1)NC1CCCC1` gave RAM network inh 0.0, Yeast lifespan up -5.5, BB579 growth dn -50.1, WT yeast gro inh -7.4, KCC2 secondary 0.00637, KCC2 bumet counter 0.00489, KCC2 secondary2 0.0304, HEK293 Tl flux 0.00801, KCC2 ouabain 0.0191 and HEK293 Tl flux2 0.0112.
